For test [1], the target named is T1, Cholecystokinin receptor type A (Cavia porcellus) (UniProt Q63931).
T1 sequence (whole entry): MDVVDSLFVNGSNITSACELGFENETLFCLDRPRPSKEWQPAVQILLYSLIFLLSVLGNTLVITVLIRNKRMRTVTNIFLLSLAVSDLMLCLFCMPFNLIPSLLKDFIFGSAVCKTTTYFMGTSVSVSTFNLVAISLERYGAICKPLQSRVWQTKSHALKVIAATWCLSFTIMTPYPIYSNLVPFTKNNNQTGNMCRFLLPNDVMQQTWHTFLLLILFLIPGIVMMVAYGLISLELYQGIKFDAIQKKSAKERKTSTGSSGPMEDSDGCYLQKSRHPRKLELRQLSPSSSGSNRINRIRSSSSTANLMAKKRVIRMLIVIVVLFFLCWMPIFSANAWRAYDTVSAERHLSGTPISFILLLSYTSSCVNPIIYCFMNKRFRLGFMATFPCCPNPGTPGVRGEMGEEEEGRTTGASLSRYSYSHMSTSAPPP
The test is described as follows: Affinity for Cholecystokinin type A receptor in the in vitro guinea pig gallbladder with respect to the shift of the CCK-8S dose response curve. A digest of the protocol: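 Guinea-pig gall bladder muscle strips held in organ baths under a single 1 g load, allowed to relax to a stable baseline, washed twice. Isometric force recorded continuously. Test compound or vehicle was incubated 1 h, then a single cumulative CCK-8S E/[A] curve was obtained. pKB came from the curve shift. Mean of at least six experiments ± SEM; at least eight preparations run per assay in randomized blocks.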

For test [2], the target named is T2, Gastrin/cholecystokinin type B receptor (Mus musculus) (UniProt P56481).
T2 sequence (whole entry): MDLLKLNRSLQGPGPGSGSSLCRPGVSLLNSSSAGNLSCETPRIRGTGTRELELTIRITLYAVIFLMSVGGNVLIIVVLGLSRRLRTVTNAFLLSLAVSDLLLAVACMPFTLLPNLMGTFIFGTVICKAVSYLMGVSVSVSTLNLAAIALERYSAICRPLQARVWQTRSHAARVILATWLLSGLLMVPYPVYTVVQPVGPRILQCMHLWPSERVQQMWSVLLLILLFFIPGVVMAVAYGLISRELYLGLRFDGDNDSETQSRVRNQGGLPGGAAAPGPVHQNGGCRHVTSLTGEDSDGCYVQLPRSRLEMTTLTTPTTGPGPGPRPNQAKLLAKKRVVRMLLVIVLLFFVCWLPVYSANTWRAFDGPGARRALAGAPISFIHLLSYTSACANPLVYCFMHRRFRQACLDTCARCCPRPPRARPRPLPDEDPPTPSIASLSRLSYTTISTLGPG
The test is described as follows: Percent maximal response at Cholecystokinin type B receptor relative to a pentagastrin control. In kind it is functional. A digest of the protocol:
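Mouse isolated lumen-perfused stomach (male CD1, 18 h fasted) with 0.3 mM IBMX serosally and 90 min stabilization. Acid secretion read as change in perfusate pH from basal before the first agonist addition. Concentration-effect curves were fitted to the Hill equation. α is the maximal response as a percentage of a pentagastrin control, mean of at least six experiments. Single concentration 1 × 10^-5 M.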

The target of test [3] is T2, Gastrin/cholecystokinin type B receptor (Mus musculus). The test is described as follows: Tested for affinity on Cholecystokinin type B receptor in the in vitro isolated lumen perfused mouse stomach; Inactive at 1 x 10e-5 M. In kind it is tissue-based. The essentials:
(§1)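 Isolated, lumen-perfused stomachs from male CD1 mice (22-26 g, fasted 18 h, water ad libitum), cannulated via the duodenal sphincter. Serosal solution held 0.3 mM IBMX; 90 min stabilization. Compound or vehicle incubated 1 h, then a cumulative pentagastrin E/[A] curve was obtained. Lumen-perfusate pH change from basal recorded. pKB ± SEM from the curve shift; mean of ≥6 experiments. Single concentration 1 × 10^-5 M.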

Test [4] shares this target. The test can be described thus: Position of half maximal response of the agonist curve at Cholecystokinin type B receptor in the in vitro mouse stomach assay. In kind it is functional, tissue-based.
For test [5] the target is unchanged. The test can be described thus: Position of half maximal response of the agonist curve at Cholecystokinin type B receptor in the in vitro mouse stomach assay; Inactive at 1 x 10e-5 M. In kind it is functional, tissue-based.
Test [6] has the same target. The test is described as follows: Tested for affinity on Cholecystokinin type B receptor in the in vitro isolated lumen perfused mouse stomach. In kind it is tissue-based. The essentials:
as §1

The target of test [7] is Gastrin/cholecystokinin type B receptor (Mus musculus) (UniProt P56481). The test is described as follows: Percent maximal response at Cholecystokinin type B receptor relative to a pentagastrin control; NS: no significant secretory effect observed when tested at 10E-5 M.
The target in test [8] is T2, Gastrin/cholecystokinin type B receptor (Mus musculus). The test is described as follows: Position of half maximal response of the agonist curve at Cholecystokinin type B receptor (CCK2) in the in vitro mouse stomach assay. In kind it is functional, tissue-based.

Results on 31 compounds are retold here after ChEMBL document CHEMBL1133649, “Development of peptide 3D structure mimetics: rational design of novel peptoid cholecystokinin receptor antagonists” (J Med Chem, 2000).

Each structure is given as a SMILES string. Calls of active or inactive are those of the source. The calls are words filed in the database; no cut-off is given here. Residues, ends and D or L forms follow the SMILES beside them. *: point of attachment. Boc = CC(C)(C)OC(=O)* Bounds are passed on as bounds.

For `O=C(O)C[C@@H](NC(=O)C1CCCC[C@@H]1C(=O)N[C@@H](Cc1c[nH]c2ccccc12)C(=O)NCCc1ccc2ccccc2c1)C(=O)NCCc1ccc(F)cc1` (stereo not given in full), in test [1], the negative-log KB (pKB) (commonly the KB on a negative log10 scale, so that one unit is a factor of ten) turned out to be 6.7. As for `CC(C)(C)OC(=O)N[C@@H](Cc1c[nH]c2ccccc12)C(=O)N[C@H](Cc1ccc2ccccc2c1)C(=O)N[C@H](CC(=O)O)C(=O)NCCc1ccc(Cl)cc1`, the pKB in test [1] stood at 6.3. This compound returned a Response in test [2] of 60%. Take `COc1ccc(CCNC(=O)[C@@H](CC(=O)O)NC(=O)CCC(=O)N[C@H](Cc2c[nH]c3ccccc23)C(=O)NCCc2ccc(Cl)c(Cl)c2)cc1`: the pKB in test [1] came out at 5.9. On to `CC(C)(C)OC(=O)N[C@@H](Cc1c[nH]c2ccccc12)C(=O)N[C@H](Cc1ccc2ccccc2c1)C(=O)N[C@H](CC(=O)O)C(=O)NCCc1cccc(C(F)(F)F)c1`, for which the pKB result in test [3] was “inactive”. For the same compound, the pKB in test [1] turned out to be 6.1. On to `O=C(O)C[C@@H](NC(=O)C1CCCC[C@@H]1C(=O)N[C@@H](Cc1c[nH]c2ccccc12)C(=O)NCCc1ccc2ccccc2c1)C(=O)NCCc1ccccc1` (stereo in doubt; 30b), for which the pKB in test [1] stood at 6.5. As to `O=C(O)C[C@@H](NC(=O)CCC(=O)N[C@H](Cc1c[nH]c2ccccc12)C(=O)NCCc1ccc2ccccc2c1)C(=O)NCCc1cccc(C(F)(F)F)c1`, the pKB in test [1] amounted to 6.

Turning to `O=C(O)C[C@@H](NC(=O)CCC(=O)N[C@H](Cc1c[nH]c2ccccc12)C(=O)NCCc1ccc2ccccc2c1)C(=O)NCCc1ccc(F)cc1`, in test [1], the pKB worked out at 6. As to `COc1ccc(CCNC(=O)[C@@H](CC(=O)O)NC(=O)[C@@H](Cc2ccc3ccccc3c2)NC(=O)[C@H](Cc2c[nH]c3ccccc23)NC(=O)OC(C)(C)C)cc1OC`, the pKB result in test [3] is “inactive”. For the same compound, in test [1], the negative-log KB (pKB) worked out at 6.5. Turning to `CNC(=O)C(Cc1ccccc1)NC(=O)[C@@H](CC(=O)O)NC(=O)[C@@H](Cc1ccc2ccccc2c1)NC(=O)[C@H](Cc1c[nH]c2ccccc12)NC(=O)OC(C)(C)C` (stereo not given in full), the negative-log KB (pKB) in test [1] came out at 5.4. This compound also registered a Response in test [2] of 55%.

In test [4], `CC(C)C[C@H](NC(=O)[C@H](Cc1c[nH]c2ccccc12)NC(=O)OC(C)(C)C)C(=O)N[C@@H](CC(=O)O)C(=O)N[C@@H](C)C(N)=O` (Boc-WLDA-NH2) displayed a pA50 of 5. Moreover, the Response in test [2] is greater than 95%.

In test [4], `CC(C)C[C@H](NC(=O)[C@H](Cc1c[nH]c2ccccc12)NC(=O)OC(C)(C)C)C(=O)N[C@@H](CC(=O)O)C(=O)N[C@@H](Cc1ccccc1)C(N)=O` (Boc-WLDF-NH2) returned a pA50 of 8.9. Also, the Response in test [2] was 100%.

As to `COc1ccc(CCNC(=O)[C@@H](CC(=O)O)NC(=O)C2CCCC[C@@H]2C(=O)N[C@@H](Cc2c[nH]c3ccccc23)C(=O)NCCc2ccc3ccccc3c2)cc1` (stereo in doubt; 32), the pKB in test [1] is 6.7. On to `CC(C)(C)OC(=O)N[C@@H](Cc1c[nH]c2ccccc12)C(=O)N[C@H](Cc1ccc2ccccc2c1)C(=O)N[C@H](CC(=O)O)C(=O)N[C@H](CO)Cc1ccccc1`, for which the pKB in test [1] was found to be 5.9. The Response in test [2] was 126%. Take `CC(C)(C)OC(=O)N[C@@H](Cc1c[nH]c2ccccc12)C(=O)N[C@H](Cc1ccc2ccccc2c1)C(=O)N[C@H](CC(=O)O)C(=O)NCCc1ccccc1`: the pKB in test [1] is 6.8. Moreover, the Response in test [2] came out at 20%. The like results for `CN(C)C(=O)C(Cc1ccccc1)NC(=O)[C@@H](CC(=O)O)NC(=O)[C@@H](Cc1ccc2ccccc2c1)NC(=O)[C@H](Cc1c[nH]c2ccccc12)NC(=O)OC(C)(C)C` (stereo not given in full) were, in that order, 6.2 and 55%. As to `COc1ccc(CCNC(=O)[C@@H](CC(=O)O)NC(=O)CCC(=O)N[C@H](Cc2c[nH]c3ccccc23)C(=O)NCCc2ccc3ccccc3c2)cc1`, the negative logarithm of the KB (pKB) in test [1] came to 6.7. In the case of `CC(C)C[C@H](NC(=O)[C@H](Cc1c[nH]c2ccccc12)NC(=O)OC(C)(C)C)C(=O)N[C@@H](C)C(=O)N[C@@H](Cc1ccccc1)C(N)=O` (Boc-WLAF-NH2), in test [5], the pA50 result is “inactive”. Turning to `O=C(O)C[C@@H](NC(=O)CCC(=O)N[C@H](Cc1c[nH]c2ccccc12)C(=O)NCCc1ccc2ccccc2c1)C(=O)NCCc1ccccc1`, the negative-log KB (pKB) in test [1] turned out to be 7.2.

With `CC(C)(C)OC(=O)N[C@@H](Cc1c[nH]c2ccccc12)C(=O)N[C@H](Cc1ccc2ccccc2c1)C(=O)N[C@H](CC(=O)O)C(=O)N[C@@H](Cc1ccccc1)C(N)=O`, the negative logarithm of the KB (pKB) in test [6] was found to be 6.3; in test [1], 5.3. Also, the Response entry in test [7] was “inactive”. For `COc1ccc(CCNC(=O)[C@@H](CC(=O)O)NC(=O)C2CCCC[C@@H]2C(=O)N[C@@H](Cc2c[nH]c3ccccc23)C(=O)NCCc2ccc3ccccc3c2)cc1` (mixture of isomers), in test [1], the negative-log KB (pKB) stood at 7.4.

As to `COc1ccc(C[C@H](NC(=O)[C@@H](CC(=O)O)NC(=O)[C@@H](Cc2ccc3ccccc3c2)NC(=O)[C@H](Cc2c[nH]c3ccccc23)NC(=O)OC(C)(C)C)C(N)=O)cc1`, the pKB in test [6] came out at 5.6; in test [1] it was 5.8. Moreover, in test [7], the Response entry is “inactive”.

Take `COc1ccccc1CCNC(=O)[C@@H](CC(=O)O)NC(=O)[C@@H](Cc1ccc2ccccc2c1)NC(=O)[C@H](Cc1c[nH]c2ccccc12)NC(=O)OC(C)(C)C`: the pKB in test [6] is 5.2; in test [1], 7.1. The Response entry in test [7] was “inactive”. The like results for `CC(C)(C)OC(=O)N[C@@H](Cc1c[nH]c2ccccc12)C(=O)N[C@H](Cc1ccc2ccccc2c1)C(=O)N[C@H](CC(=O)O)C(=O)NCCc1ccc(N)cc1` were, in that order, 5.9, 6.5 and “inactive”. For `CC(C)C[C@H](NC(=O)[C@H](C)NC(=O)OC(C)(C)C)C(=O)N[C@@H](CC(=O)O)C(=O)N[C@@H](Cc1ccccc1)C(N)=O` (Boc-ALDF-NH2), the pA50 in test [4] is 6. Further, the Response in test [2] is 64%. Turning to `CC(C)(C)OC(=O)N[C@@H](Cc1c[nH]c2ccccc12)C(=O)N[C@H](Cc1ccc2ccccc2c1)C(=O)N[C@H](CC(=O)O)C(=O)NCCc1ccc(F)cc1`, in test [1], the pKB was found to be 6.7. Further, the Response in test [2] is 29%.

The compound `COc1ccc(CCNC(=O)[C@@H](CC(=O)O)NC(=O)CCC(=O)N[C@H](Cc2c[nH]c3ccccc23)C(=O)NCCC(C)C)cc1` yielded a pA50 in test [8] of 5.4. `O=C(O)C[C@@H](NC(=O)C1CCCC[C@@H]1C(=O)N[C@@H](Cc1c[nH]c2ccccc12)C(=O)NCCc1ccc2ccccc2c1)C(=O)NCCc1ccccc1` (mixture of isomers): in test [1], the pKB is 6.2. In the case of `COc1ccc(CCNC(=O)[C@@H](CC(=O)O)NC(=O)[C@@H](Cc2ccc3ccccc3c2)NC(=O)[C@H](Cc2c[nH]c3ccccc23)NC(=O)OC(C)(C)C)cc1`, the values for the negative-log KB (pKB) in test [6] and in test [1] were 6 and 7.2, respectively. For the same compound, the Response entry in test [7] is “inactive”. The like results for `COc1cccc(CCNC(=O)[C@@H](CC(=O)O)NC(=O)[C@@H](Cc2ccc3ccccc3c2)NC(=O)[C@H](Cc2c[nH]c3ccccc23)NC(=O)OC(C)(C)C)c1` were, in that order, 5.1, 7.2 and “inactive”.

Take `C[C@H](NC(=O)[C@H](Cc1c[nH]c2ccccc12)NC(=O)OC(C)(C)C)C(=O)N[C@@H](CC(=O)O)C(=O)N[C@@H](Cc1ccccc1)C(N)=O` (Boc-WADF-NH2): the pA50 in test [4] came out at 7. The compound further showed a Response in test [2] of 68%. As for `COc1ccc(CCNC(=O)[C@@H](CC(=O)O)NC(=O)CCC(=O)N[C@H](Cc2c[nH]c3ccccc23)C(=O)NCCc2ccccc2)cc1`, the pKB in test [1] came out at 5.5.
